From ChEMBL document CHEMBL1137758, “Biphenyl C-cyclopropylalkylamides: New scaffolds for targeting estrogen receptor beta” (Bioorg Med Chem Lett, 2009)
pIC50: −log10 of the molar value. Activity calls are given as the source filed them. No cut-off for these calls is given here.

Key:
[1] = Selectivity for ERbeta over ERalpha
MCF7 [2] = test: Cytotoxicity against estradiol-stimulated human MCF7 cells expressing ERalpha at 25 uM after 6 days by MTS assay; format: functional, cell-based
Outline: (§1)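 MCF-7 cells (an earlier passage expressing ERα and ERβ, or the later-passage ATCC variant expressing only ERα) were seeded at 4×10^3 cells/well in phenol red-free RPMI-1640 with 10% charcoal-dextran stripped FBS and left to adhere overnight. […] MTS/PMS read-out was A490 minus A630 after 2 h. Day-0 cells were set to 0% growth and E2-stimulated day-6 growth to 100%.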

MCF7 [3] = test: Cytotoxicity against estradiol-stimulated human MCF7 cells expressing ERalpha and ERbeta at 25 uM after 6 days by MTS assay; format: functional, cell-based; outline: as §1
MDA-MB-231 [4] = test: Cytotoxicity against estrogen receptor deficient human MDA-MB-231 cells at 25 uM after 72 hrs by MTS assay; format: functional, cell-based
Outline: (§2)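 Cells were plated at 1×10^3 cells/well in phenol red-free RPMI-1640 with 10% FBS and left to adhere 72 h. Agents were given over 3.2 nM to 50 µM for 72 h. Cell density was read by MTS dye reduction, A490 with A630 background subtracted.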

Estrogen receptor = target: T1, Estrogen receptor (Homo sapiens, UniProt P03372); test: Displacement of fluorescein-labeled estradiol from human recombinant ERalpha by fluorescence polarization assay; details: for pIC50: read-out: IC50
T1 sequence (P03372 whole entry): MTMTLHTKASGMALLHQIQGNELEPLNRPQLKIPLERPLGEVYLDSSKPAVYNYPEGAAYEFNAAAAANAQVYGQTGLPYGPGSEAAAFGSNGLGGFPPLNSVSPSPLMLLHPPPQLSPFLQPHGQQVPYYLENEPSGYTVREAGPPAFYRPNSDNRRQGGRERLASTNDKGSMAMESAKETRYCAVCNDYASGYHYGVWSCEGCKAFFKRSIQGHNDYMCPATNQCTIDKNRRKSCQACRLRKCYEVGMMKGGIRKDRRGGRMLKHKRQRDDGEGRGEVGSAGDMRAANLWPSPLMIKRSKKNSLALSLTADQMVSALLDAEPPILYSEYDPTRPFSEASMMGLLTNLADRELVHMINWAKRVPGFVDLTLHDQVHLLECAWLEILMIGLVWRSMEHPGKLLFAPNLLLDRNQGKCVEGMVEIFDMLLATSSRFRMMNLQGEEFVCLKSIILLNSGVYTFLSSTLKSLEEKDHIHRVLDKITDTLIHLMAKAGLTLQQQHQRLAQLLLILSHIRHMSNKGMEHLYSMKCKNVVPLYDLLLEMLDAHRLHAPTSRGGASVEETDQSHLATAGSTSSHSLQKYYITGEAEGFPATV

MCF7 [5] = test: cells; details: Homo sapiens, MCF7, 144 h
MCF7 [6] = test: cells; details: Homo sapiens, MCF7, 144 h; remark: listed apart in the source
Estrogen receptor beta [7] = target: T2, Estrogen receptor beta (Homo sapiens, UniProt Q92731); test: Displacement of fluorescein-labeled estradiol from human recombinant ERbeta by fluorescence polarization assay
T2 sequence (Q92731 whole entry): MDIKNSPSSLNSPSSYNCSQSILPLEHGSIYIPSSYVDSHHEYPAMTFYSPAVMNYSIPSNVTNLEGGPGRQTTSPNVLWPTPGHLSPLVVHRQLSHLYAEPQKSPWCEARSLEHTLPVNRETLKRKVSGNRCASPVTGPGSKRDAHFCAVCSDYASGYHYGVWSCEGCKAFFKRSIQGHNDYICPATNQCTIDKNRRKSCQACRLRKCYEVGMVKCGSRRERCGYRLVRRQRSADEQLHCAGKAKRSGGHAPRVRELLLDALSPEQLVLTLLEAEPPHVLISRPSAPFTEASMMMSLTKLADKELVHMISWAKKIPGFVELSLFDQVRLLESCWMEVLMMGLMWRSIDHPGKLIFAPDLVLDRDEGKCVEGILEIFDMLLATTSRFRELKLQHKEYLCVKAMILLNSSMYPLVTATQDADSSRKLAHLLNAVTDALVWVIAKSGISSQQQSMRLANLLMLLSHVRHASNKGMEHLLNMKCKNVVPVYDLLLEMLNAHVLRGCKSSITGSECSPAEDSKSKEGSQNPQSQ
Outline: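 ER (15 nM) was incubated with Fluormone ES2 (1 nM) and serially diluted compound in DMSO (1% v/v) in duplicate. Polarization was read after 2 h (ex 485/em 530 nm). […] Values are means of three experiments.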

MDA-MB-231 [8] = test: Growth inhibition of estrogen receptor deficient human MDA-MB-231 cells at 3.2 nM to 50 uM after 72 hrs by MTS assay; format: functional, cell-based; outline: as §2
[9] = Selectivity for ERalpha over ERbeta
[10] = target: T3, Estrogen receptor (Homo sapiens) (UniProt P03372); test: Displacement of fluorescein-labeled estradiol from human recombinant ERalpha at 5 uM by fluorescence polarization assay
T3 sequence (whole entry): T1 sequence (P03372 whole entry)

[11] = target: T3, Estrogen receptor (Homo sapiens); test: Displacement of fluorescein-labeled estradiol from human recombinant ERalpha at 0.2 uM by fluorescence polarization assay
Estrogen receptor beta [12] = target: T2, Estrogen receptor beta; test: Displacement of fluorescein-labeled estradiol from human recombinant ERbeta at 1 uM by fluorescence polarization assay
Estrogen receptor beta [13] = target: T2, Estrogen receptor beta; test: Displacement of fluorescein-labeled estradiol from human recombinant ERbeta at 0.2 uM by fluorescence polarization assay
Estrogen receptor beta [14] = target: T2, Estrogen receptor beta; test: Displacement of fluorescein-labeled estradiol from human recombinant ERbeta at 5 uM by fluorescence polarization assay
[15] = target: T3, Estrogen receptor (Homo sapiens); test: Displacement of fluorescein-labeled estradiol from human recombinant ERalpha at 1 uM by fluorescence polarization assay

Compound | Activity [10] | Activity [11] | Activity (Estrogen receptor beta [12]) | Activity (Estrogen receptor beta [13]) | Activity (Estrogen receptor beta [14]) | Activity [15] | further results
Cc1cc(-c2ccc(O)c(F)c2)ccc1/C=N/O | – | – | – | – | – | – | fold change (FC) [1]: 43
CCCC[C@@H]1C[C@H]1[C@@H](N)c1ccc(-c2ccc(O)cc2)cc1F.Cl (relative stereo) | – | – | – | – | – | – | Activity (MCF7 [2]): Active; Activity (MCF7 [3]): Active; Activity (MDA-MB-231 [4]): Active; IC50 (Estrogen receptor): Not Active; GI50 (MCF7 [5]): 1.2 µM; GI50 (MCF7 [6]): 51.7 µM; pIC50 (Estrogen receptor beta [7]): 4.82; growth inhibition (GI) (MDA-MB-231 [8]): inactive
O/N=C/c1ccc(-c2ccc(O)cc2)cc1F | – | – | – | – | – | – | pIC50 (Estrogen receptor): 6.10; pIC50 (Estrogen receptor beta [7]): 7.49; fold change (FC) [1]: 11
CCCC[C@@H]1C[C@H]1[C@@H](NC(=O)c1ccccc1)c1ccc(-c2ccc(O)cc2)cc1F (relative stereo) | – | – | – | – | – | – | Activity (MCF7 [2]): Active; Activity (MCF7 [3]): Active; Activity (MDA-MB-231 [4]): Active; pIC50 (Estrogen receptor): < 4.00; GI50 (MCF7 [5]): 4.1 µM; pIC50 (Estrogen receptor beta [7]): 5.69; growth inhibition (GI) (MDA-MB-231 [8]): inactive
O=C(c1ccc(OCCN2CCCCC2)cc1)c1c(-c2ccc(O)cc2)sc2cc(O)ccc12 | – | – | – | – | – | – | Activity (MCF7 [2]): Active; Activity (MCF7 [3]): Active; Activity (MDA-MB-231 [4]): Active; growth inhibition (GI) (MDA-MB-231 [8]): inactive
CCCc1c(-c2ccc(O)cc2)nn(-c2ccc(O)cc2)c1-c1ccc(O)cc1 | – | – | – | – | – | – | fold change (FC) [9]: 410
C=C(CCCC)[C@@H](NC(=O)C(C)(C)C)c1ccccc1 | 13% | -67% | -12% | -10% | -4% | 13% | –
CCC/C=C(\CCC)[C@@H](NP(=O)(c1ccccc1)c1ccccc1)c1ccc(C(F)(F)F)cc1 | 79% | 55% | 16% | 8% | 27% | 65% | –
CCCC[C@@H]1C[C@H]1[C@@H](NC(=O)c1cccs1)c1ccc(-c2ccccc2)cc1 | 37% | 58% | 8% | -1% | 5% | 54% | –
CCC/C=C(\CCC)[C@@H](NC(=O)c1ccccc1)c1ccccc1 | 82% | 51% | 6% | 8% | 17% | 56% | –
CCC/C=C(\CCC)[C@@H](NC(=O)c1ccc(C(F)(F)F)cc1)c1ccccc1 | 68% | 47% | 11% | 10% | 16% | 59% | –
CCC/C=C(\CCC)[C@@H](NS(=O)(=O)c1ccc(C(F)(F)F)cc1)c1ccc(-c2ccccc2)cc1 | 46% | 72% | 8% | 7% | 7% | 14% | –
CCCC[C@@H]1C[C@H]1[C@@H](NC(=O)c1ccco1)c1ccc(-c2ccccc2)cc1 | 54% | 58% | 0% | -2% | 13% | 57% | –
CCC[C@@H]1C[C@@]1(CCC)[C@@H](NS(=O)(=O)c1cccc2cccnc12)c1ccc(-c2ccccc2)cc1 | 88% | 58% | 17% | 15% | 29% | 70% | –
CCCCCC/C=C(\C)[C@@H](NC(=O)c1cccnc1)c1ccc(-c2ccccc2)cc1 | 48% | 32% | -4% | -8% | 6% | 44% | –

Second part, led by results:

Activity [10] | Activity [11] | Activity (Estrogen receptor beta [12]) | Activity (Estrogen receptor beta [13]) | Activity (Estrogen receptor beta [14]) | Activity [15] | Compound | further results
91% | 63% | 7% | 8% | 20% | 65% | CCCC[C@@H]1C[C@H]1[C@@H](NC(=O)c1ccco1)c1ccccc1 | –
38% | -14% | -3% | -13% | 8% | 24% | CCC/C=C(\CCC)[C@@H](NC(=O)c1ccc(C(=O)OC)cc1)c1ccc(C(=O)OC)cc1 | –
-6% | 7% | -6% | -8% | -5% | 17% | CCC[C@@H]1C[C@@]1(CCC)[C@@H](NC(=O)Cc1ccccc1)c1ccc(-c2ccccc2)cc1 | –
90% | 47% | 10% | -1% | 30% | 74% | CCC/C=C(\CCC)[C@@H](NS(=O)(=O)c1ccc(C(F)(F)F)cc1)c1ccccc1 | –
95% | 42% | 13% | 6% | 42% | 61% | CCC/C=C(\CCC)[C@@H](NS(=O)(=O)c1ccc(C(Cl)(Cl)Cl)cc1)c1ccccc1 | –
-44% | 5% | -1% | 2% | -5% | 30% | CCC[C@@H]1C[C@@]1(CCC)[C@@H](NP(=O)(c1ccccc1)c1ccccc1)c1ccc(Cl)cc1 | –
56% | 40% | -4% | -2% | 7% | 39% | CCCC[C@@H]1C[C@H]1[C@@H](NC(=O)C(C)(C)C)c1ccc(C(F)(F)F)cc1 | –
46% | -33% | 2% | 0% | 8% | 35% | C=C(CCCC)[C@@H](NC(=O)c1ccc(-c2ccccc2)cc1)c1ccccc1 | –
48% | 32% | 1% | -9% | 13% | 33% | CCCC[C@@H]1C[C@H]1[C@@H](NC(=O)c1ccccc1)c1ccc(C(F)(F)F)cc1 | –
89% | 64% | 2% | 8% | 15% | 84% | CCCC[C@@H]1C[C@H]1C(NC(=O)c1ccco1)c1ccc(C(=O)OC)cc1 (single isomer, unassigned) | –
41% | 52% | -4% | -5% | 2% | 52% | CCCC[C@@H]1C[C@@]1(C)[C@@H](NS(=O)(=O)c1cccc2cccnc12)c1ccc(-c2ccccc2)cc1 | –
